Screening data as filed in PubChem BioAssay.
KCNK3 inh: human KCNK3 channel inhibition, primary screen; B-score at 10 µM; CHO-KCNK3 thallium flux, FluxOR fluorescence; active compounds read low; 340,000 compounds, 0.84% hits;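 active means B-score under library mean minus 4 SD, starting fluorescence ratio at most library mean plus 5 SD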;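 further: more negative B-score means stronger inhibition of thallium flux through KCNK3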
KCNK9 inh: blocks the human KCNK9 two-pore domain potassium channel. Q9NPC2. HEK293 KCNK9, FluxOR thallium flux fluorescence; active compounds read low. B-score at 10 µM. 310,000 compounds, 1.2% hits;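 active means ratio B-score over 3 SD below the library mean, with starting fluorescence within 5 SD of its mean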;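 further: negative B-score means less thallium flux so channel inhibition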
Kir21 inh: inhibitors of mouse Kir2.1 inward-rectifier potassium channel; P35561; HEK293-Kir2.1, FluxOR thallium flux fluorescence; active compounds read low; B-score at 10 µM; 310,000 compounds, 0.85% hits; AID 1672;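 active means fluorescence ratio B-score at or below minus 3 SD of library scores, with starting-brightness B-score within 2 SD, cut at about -4.2 in these data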;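 further: channel flux triggered by added potassium and thallium sulfate stimulus; B-score of peak minus minimum fluorescence over baseline after thallium stimulus; more negative B-score means stronger Kir2.1 block with less thallium influx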
hERG protect: hERG (human) protection from proarrhythmic block; CHO-hERG, FluxOR thallium flux, dofetilide IC70 present; activation (rescue from dofetilide block), less the hit threshold, % at 10 µM; 310,000 compounds, 0.51% hits;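 active means activation above the mean of controls blocked by dofetilide plus 5 SD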;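 further: thallium influx through hERG after potassium depolarization seen as dye fluorescence rise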
KCNQ1 pot: human KCNQ1 channel potentiation or activation; B-score at 10 µM; CHO-K1 KCNQ1, thallium flux FluxOR fluorescence; active compounds read high; P51787; 310,000 compounds, 0.35% hits;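 active means fluorescence ratio B-score, a plate-corrected score, at least three library SD, with initial intensity B-score within 5 SD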
Target sequence (P51787 whole entry, looked up): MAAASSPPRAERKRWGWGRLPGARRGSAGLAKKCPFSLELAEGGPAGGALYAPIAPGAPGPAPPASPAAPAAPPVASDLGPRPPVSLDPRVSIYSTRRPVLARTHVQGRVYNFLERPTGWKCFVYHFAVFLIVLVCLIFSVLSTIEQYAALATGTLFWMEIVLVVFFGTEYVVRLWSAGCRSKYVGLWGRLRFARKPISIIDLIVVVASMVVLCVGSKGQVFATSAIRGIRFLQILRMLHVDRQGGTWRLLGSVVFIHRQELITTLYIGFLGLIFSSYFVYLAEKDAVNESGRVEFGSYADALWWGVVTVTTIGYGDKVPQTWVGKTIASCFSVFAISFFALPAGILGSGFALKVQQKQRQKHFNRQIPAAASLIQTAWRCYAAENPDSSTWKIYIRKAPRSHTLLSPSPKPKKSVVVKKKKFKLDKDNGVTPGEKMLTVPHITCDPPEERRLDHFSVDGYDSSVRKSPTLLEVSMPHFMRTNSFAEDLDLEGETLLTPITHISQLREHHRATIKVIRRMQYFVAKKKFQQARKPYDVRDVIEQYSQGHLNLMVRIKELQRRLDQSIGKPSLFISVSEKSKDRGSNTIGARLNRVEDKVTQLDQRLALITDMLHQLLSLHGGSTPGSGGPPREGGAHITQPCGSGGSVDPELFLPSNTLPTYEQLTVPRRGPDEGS
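System: CHO-K1 cells stably expressing KCNQ1 / Medium: assay buffer for compound exposure, DMSO matched across wells / Reagent: thallium- and potassium-containing depolarizing buffer / Compound: one concentration, matched DMSO / Incubation: 20 min compound pretreatment at room temperature / Measured by: kinetic FluxOR fluorescence, 10 s baseline plus 110 s post-stimulus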
KCNQ1 block: blocks the human KCNQ1 potassium channel | P51787 | CHO-K1 KCNQ1, FluxOR thallium flux fluorescence; active compounds read high | B-score at 10 µM | 310,000 compounds, 1.3% hits | AID 2642;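 active means compounds whose thallium flux B-score, printed positive for inhibition, exceeds three library SD while starting fluorescence stays within three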;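 further: channel opened by potassium depolarization with thallium stimulus after 20 min compound exposure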
KCNK3 inh conf: human KCNK3 channel inhibition, confirmation assay | shares compounds with KCNK3 inh | 2,400 compounds, 99% hits | ratio percent of control, % at 10 µM | CHO-KCNK3 thallium flux, FluxOR fluorescence; 0% buffer, 100% carvedilol maximal block;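 active means ratio percent of control, averaged over triplicates, above buffer control mean plus 5 SD, cut at about 64% in these data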;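 further: ratio is the fluorescence rise from min to max over baseline after thallium stimulus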
KCNK3 noninduced: activity in cells without induced KCNK3 expression; shares compounds with KCNK3 inh; non-induced KCNK3 parental cells, FluxOR thallium flux; active compounds read low; thallium flux ratio (lower = more inhibition) at 10 µM; 2,400 compounds, 40% hits;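 active means thallium flux ratio, averaged over three wells, more than 5 SD below the buffer control mean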;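 further: host cells are CHO cells without KCNK3 induction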
Of the large screens only hits and unclear results are named; the others gave an inactive call (follow-up assays come after a bar, where shown). Only some compounds are listed: those with a hit (about 3.7% of all), similar ones and a draw of the others.

CN(Cc1nc(-c2cccs2)no1)CC1(N2CCOCC2)CCCCC1	none
COc1ccc(OC)c(S(=O)(=O)n2cnc3cc(C)c(C)cc32)c1	KCNK3 inh -11.2 | KCNK3 inh conf 98.7 | KCNK3 noninduced inactive
CN(C)S(=O)(=O)Oc1ccsc1C(=O)Nc1cccc(Cl)c1Cl	KCNK3 inh -9.1 | KCNK3 inh conf 88 | KCNK3 noninduced inactive
CN1CCN(C(=O)CN(c2cc(C(F)(F)F)ccc2Cl)S(C)(=O)=O)CC1	none
Cc1nc(-c2ccccc2)sc1C(=O)CSc1ccc(F)cc1	KCNK3 inh -13 | KCNK3 inh conf 96 | KCNK3 noninduced inactive
CCCN1C(=O)C(Cc2nc3ccccc3c(=O)n2-c2ccccc2)c2ccccc21 (stereo unspecified)	none
Oc1ccc(Cl)cc1C1=NNC(c2cc(Br)cc3c2OCOC3)C1 (stereo unspecified)	KCNK3 inh -8.78 | KCNK3 inh conf 96.0 | KCNK3 noninduced inactive
CCCCNC(=O)c1ccc(NS(=O)(=O)c2ccccc2)cc1	none
CC(C)N(Cc1ccccc1)C(=S)Nc1cccnc1	none
O=c1ccc2cc3c(-c4ccccc4)coc3cc2o1	none
CC(=NCCCn1ccnc1)c1c(C)[nH]n(-c2ccc([N+](=O)[O-])cc2)c1=O	none
Cc1cccc(-n2c(C)c(C)c3c(N)ncnc32)c1	none
O=C1CCC/C1=c1\s/c(=C/c2cccnc2)c(=O)n1-c1ccccc1	none (no result: KCNK9 inh, Kir21 inh, hERG protect, KCNQ1 pot, KCNQ1 block)
C=CCN(CC=C)C(=S)Nc1cc(Cl)ccc1OC	none
O=C(Nc1ccc(F)cc1)Nc1cccnc1	none
COc1ccc(Cn2nnnc2C(CC(C)C)N2CCN(c3ccccc3)CC2)cc1 (stereo unspecified)	KCNK3 inh -9 | KCNK3 inh conf 99.7 | KCNK3 noninduced inactive
Cc1ccc(S(=O)(=O)Nc2nc(-c3ccccc3)cs2)cc1	none
COc1cccc(NC(=O)c2cc3ccccc3o/c2=N\O)c1	KCNK3 inh -8.74 | KCNK3 inh conf 124.7 | KCNK3 noninduced 0.13
COc1ccc2ncc(S(=O)(=O)c3ccccc3)c(N3CCN(c4ccccc4)CC3)c2c1	none
Cc1ccc(C2OC(=O)C=C2c2ccccc2)cc1 (stereo unspecified)	none
COc1cc(NC(=O)CSCC(=O)Nc2cccc(C(F)(F)F)c2)c(Cl)cc1Cl	KCNK3 inh -11, KCNQ1 block 7 | KCNK3 inh conf 114.7 | KCNK3 noninduced inactive
COc1cc(OC)cc(C(=O)NNC(=O)CN2C(=O)NC(C)(c3ccccc3)C2=O)c1 (stereo unspecified)	none
Cc1c(/C=N/NC(=O)c2ccccc2O)c2ccccn2c1C(=O)c1ccc(F)cc1	KCNK3 inh -11.4, KCNK9 inh -7.89, KCNQ1 block 10 | KCNK3 inh conf 129.3 | KCNK3 noninduced 0.156
O=C(O)CCCCCN1C(=O)C(O)=C(C(=O)/C=C/c2ccccc2)C1c1ccccc1[N+](=O)[O-] (stereo unspecified)	none
Cc1cnc(C(=O)OCC(=O)c2cc(C)n(C)c2C)cn1	none
COc1ccc2cc(C(=O)/C=C/c3cc(OC)c(O)c(OC)c3)ccc2c1	KCNK3 inh -9.8 | KCNK3 inh conf 131 | KCNK3 noninduced 0.13
Cc1onc(-c2ccccc2)c1C(=O)Nc1nnc(CC(C)C)s1	none
CC1CCN(C(CNS(=O)(=O)c2ccccc2)c2ccccc2)CC1 (stereo unspecified)	KCNK3 inh -13 (no result: KCNK9 inh, Kir21 inh, hERG protect, KCNQ1 pot, KCNQ1 block) | KCNK3 inh conf 61 | KCNK3 noninduced inactive
Cc1cc(C)cc(NC(=S)N(CCN2CCCCC2)Cc2ccco2)c1	KCNK3 inh -8.9 | KCNK3 inh conf 90 | KCNK3 noninduced inactive
O=C1CC2C(=O)NCCN2C(=NC(=O)c2ccc(Cl)cc2)N1 (stereo unspecified)	none
COC(=O)C1=C(C)N(C)C(C)=C(C(=O)OC)C1c1ccc(F)c(Br)c1	KCNK3 inh -9.12 | KCNK3 inh conf 109.7 | KCNK3 noninduced inactive
